In ChEMBL document CHEMBL1134392, “Novel p-arylthio cinnamides as antagonists of leukocyte function-associated antigen-1/intracellular adhesion molecule-1 interaction. 2. Mechanism of inhibition and structure-based improvement of pharmaceutical properties” (J Med Chem, 2001):
Values after ≈ are worked out from the molar mass of the structure shown.

Legend:
[1] = target: T1, Intercellular adhesion molecule (ICAM-1), Integrin alpha-L/beta-2 (Homo sapiens, UniProt P05107+P20701); assay: Inhibition of JY-8 cell adhesion via leukocyte function associated antigen 1 (LFA-1) to ICAM-1, range (30-60); assay type: cell-based
[2] = Dissociation constant was determined; assay type: physicochemical
[3] = target: T1, Intercellular adhesion molecule (ICAM-1), Integrin alpha-L/beta-2; assay: Inhibition of JY-8 cell adhesion via leukocyte function associated antigen 1 (LFA-1) to ICAM-1; assay type: cell-based
[4] = target: T1, Intercellular adhesion molecule (ICAM-1), Integrin alpha-L/beta-2; assay: Inhibition of JY-8 cell adhesion via leukocyte function associated antigen 1 (LFA-1) to ICAM-1, range (120-140); assay type: cell-based
[5] = target: Integrin alpha-L (Homo sapiens); assay: Binding affinity to leukocyte function associated antigen 1 (LFA-1) I domain by NMR
[6] = target: T1, Intercellular adhesion molecule (ICAM-1), Integrin alpha-L/beta-2
[7] = Pharmacokinetic parameter was evaluated which is represented as AUC when administered orally a dose of 5 mg/kg; range (4.2-8.8); assay type: ADME, organism-based; parameters: dose 5 mg/kg, route oral; conditions: in vivo, po
[8] = Half life when administered 5 mg/kg orally; range (4.1-5.5); assay type: ADME, organism-based; parameters: dose 5 mg/kg; conditions: in vivo, po
[9] = Mean Cmax in rats after 5 mg/kg oral dose, range (0.4-0.8); assay type: ADME, organism-based; parameters: dose 5 mg/kg, route oral; conditions: rat, in vivo
[10] = solubility was determined; assay type: physicochemical
How it was run: (§1)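 Excess solid removed by filtration. The saturated solution was diluted and drug concentration measured by UV spectrophotometry.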

[11] = Pharmacokinetic parameter was evaluated after oral administration of 5 mg/kg; range (4-8); assay type: ADME, organism-based; parameters: dose 5 mg/kg, route oral; conditions: in vivo
[12] = target: T1, Intercellular adhesion molecule (ICAM-1), Integrin alpha-L/beta-2; assay: Inhibition of JY-8 cell adhesion via leukocyte function associated antigen 1 (LFA-1) to ICAM-1, range (90-100); assay type: cell-based
[13] = target: T1, Intercellular adhesion molecule (ICAM-1), Integrin alpha-L/beta-2; remark: listed apart in the source
[14] = target: T1, Intercellular adhesion molecule (ICAM-1), Integrin alpha-L/beta-2; assay: Inhibition of JY-8 cell adhesion via leukocyte function associated antigen 1 (LFA-1) to ICAM-1, range (320-350); assay type: cell-based
[15] = target: T1, Intercellular adhesion molecule (ICAM-1), Integrin alpha-L/beta-2; assay: Inhibition of JY-8 cell adhesion via leukocyte function associated antigen 1 (LFA-1) to ICAM-1, range (100-110); assay type: cell-based
[16] = Half life was determined after intravenous administration; assay type: ADME, organism-based; conditions: in vivo
[17] = solubility in rats; assay type: ADME; how it was run: as §1
[18] = AUC(area under curve) was determined after intravenous administration in rats; assay type: ADME, organism-based; conditions: rat, plasma
[19] = Bioavailability was evaluated in rats; assay type: ADME, organism-based; conditions: rat, in vivo
Rattus norvegicus = species: Rattus norvegicus; assay: Pharmacokinetic parameter was evaluated in rats which is represented as Vbeta; assay type: ADME, organism-based; conditions: in vivo
[20] = target: T1, Intercellular adhesion molecule (ICAM-1), Integrin alpha-L/beta-2; assay: Inhibition of JY-8 cell adhesion via leukocyte function associated antigen 1 (LFA-1) to ICAM-1, range (370-470); assay type: cell-based
[21] = target: T1, Intercellular adhesion molecule (ICAM-1), Integrin alpha-L/beta-2; assay: Inhibition of JY-8 cell adhesion via leukocyte function associated antigen 1 (LFA-1) to ICAM-1, range (110-140)
[22] = Half life when administered 5 mg/kg orally; range (0.99-1.14); assay type: ADME, organism-based; parameters: dose 5 mg/kg; conditions: in vivo, po
[23] = Mean Cmax in rats after 5 mg/kg oral dose, range (0.17-0.20); assay type: ADME, organism-based; parameters: dose 5 mg/kg, route oral; conditions: rat, in vivo
[24] = Pharmacokinetic parameter was evaluated after oral administration of 5 mg/kg; range (0.2-1); assay type: ADME, organism-based; parameters: dose 5 mg/kg, route oral; conditions: in vivo
[25] = Pharmacokinetic parameter was evaluated which is represented as AUC when administered 5 mg/kg intravenously; range (2.1-2.3); assay type: ADME, organism-based; parameters: dose 5 mg/kg, route intravenous; conditions: in vivo, iv
[26] = Pharmacokinetic parameter was evaluated which is represented as AUC when administered 5 mg/Kg orally; range (0.19-0.35); assay type: ADME; conditions: in vivo, po
[27] = Pharmacokinetic parameter was evaluated which is represented as Vbeta; range (0.9-6); assay type: ADME
[28] = Bioavailability was evaluated after oral administration of 5 mg/kg; range (8.7-15.8); assay type: ADME, organism-based; conditions: eutheria, in vivo
[29] = Half life when administered intravenously; range (0.3-1.79); assay type: ADME, organism-based; conditions: in vivo, iv

T1 sequence (P20701 whole entry): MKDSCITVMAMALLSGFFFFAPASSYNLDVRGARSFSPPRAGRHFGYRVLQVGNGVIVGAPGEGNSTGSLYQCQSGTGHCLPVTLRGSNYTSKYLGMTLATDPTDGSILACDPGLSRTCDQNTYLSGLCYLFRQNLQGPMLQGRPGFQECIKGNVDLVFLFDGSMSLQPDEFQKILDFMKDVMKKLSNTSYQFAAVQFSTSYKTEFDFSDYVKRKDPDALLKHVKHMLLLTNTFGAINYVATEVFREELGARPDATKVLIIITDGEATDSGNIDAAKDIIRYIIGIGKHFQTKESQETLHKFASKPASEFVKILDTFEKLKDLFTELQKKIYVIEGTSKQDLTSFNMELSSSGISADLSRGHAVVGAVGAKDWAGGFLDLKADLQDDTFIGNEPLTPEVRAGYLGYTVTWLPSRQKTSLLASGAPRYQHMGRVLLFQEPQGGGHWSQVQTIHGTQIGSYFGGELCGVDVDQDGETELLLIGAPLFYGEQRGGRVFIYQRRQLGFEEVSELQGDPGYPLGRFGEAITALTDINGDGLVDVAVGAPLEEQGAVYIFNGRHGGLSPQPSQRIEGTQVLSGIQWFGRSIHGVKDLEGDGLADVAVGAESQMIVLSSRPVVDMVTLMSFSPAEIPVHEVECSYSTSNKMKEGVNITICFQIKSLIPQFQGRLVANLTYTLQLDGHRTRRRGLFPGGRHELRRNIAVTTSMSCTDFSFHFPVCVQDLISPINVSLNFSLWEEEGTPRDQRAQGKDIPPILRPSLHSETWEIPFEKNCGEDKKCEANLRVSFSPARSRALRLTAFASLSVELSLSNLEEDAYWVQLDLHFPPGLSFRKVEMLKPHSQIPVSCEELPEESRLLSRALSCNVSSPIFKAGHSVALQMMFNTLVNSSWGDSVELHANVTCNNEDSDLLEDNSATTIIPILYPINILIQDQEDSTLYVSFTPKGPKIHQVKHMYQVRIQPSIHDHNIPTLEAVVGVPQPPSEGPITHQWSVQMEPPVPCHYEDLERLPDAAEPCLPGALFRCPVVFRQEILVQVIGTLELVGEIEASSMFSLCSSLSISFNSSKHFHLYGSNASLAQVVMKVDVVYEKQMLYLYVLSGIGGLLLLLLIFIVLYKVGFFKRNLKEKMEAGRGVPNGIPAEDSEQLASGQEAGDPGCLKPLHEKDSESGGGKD
T1 sequence (P05362 whole entry, further chain): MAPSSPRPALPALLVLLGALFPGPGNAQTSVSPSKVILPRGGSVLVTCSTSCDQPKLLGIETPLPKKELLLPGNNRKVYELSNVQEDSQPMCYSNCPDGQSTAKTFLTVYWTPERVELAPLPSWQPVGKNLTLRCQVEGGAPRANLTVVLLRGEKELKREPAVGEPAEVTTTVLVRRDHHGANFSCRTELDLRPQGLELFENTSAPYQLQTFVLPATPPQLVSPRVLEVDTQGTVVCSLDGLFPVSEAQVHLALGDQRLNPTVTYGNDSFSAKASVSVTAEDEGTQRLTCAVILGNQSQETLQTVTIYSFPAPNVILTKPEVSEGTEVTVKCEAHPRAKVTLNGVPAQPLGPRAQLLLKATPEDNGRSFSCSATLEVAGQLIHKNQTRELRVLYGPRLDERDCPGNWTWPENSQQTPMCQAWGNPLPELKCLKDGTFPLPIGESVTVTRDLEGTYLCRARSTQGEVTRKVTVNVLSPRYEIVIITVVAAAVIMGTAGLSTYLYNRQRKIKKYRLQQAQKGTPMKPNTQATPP
T1 sequence (P05107 whole entry): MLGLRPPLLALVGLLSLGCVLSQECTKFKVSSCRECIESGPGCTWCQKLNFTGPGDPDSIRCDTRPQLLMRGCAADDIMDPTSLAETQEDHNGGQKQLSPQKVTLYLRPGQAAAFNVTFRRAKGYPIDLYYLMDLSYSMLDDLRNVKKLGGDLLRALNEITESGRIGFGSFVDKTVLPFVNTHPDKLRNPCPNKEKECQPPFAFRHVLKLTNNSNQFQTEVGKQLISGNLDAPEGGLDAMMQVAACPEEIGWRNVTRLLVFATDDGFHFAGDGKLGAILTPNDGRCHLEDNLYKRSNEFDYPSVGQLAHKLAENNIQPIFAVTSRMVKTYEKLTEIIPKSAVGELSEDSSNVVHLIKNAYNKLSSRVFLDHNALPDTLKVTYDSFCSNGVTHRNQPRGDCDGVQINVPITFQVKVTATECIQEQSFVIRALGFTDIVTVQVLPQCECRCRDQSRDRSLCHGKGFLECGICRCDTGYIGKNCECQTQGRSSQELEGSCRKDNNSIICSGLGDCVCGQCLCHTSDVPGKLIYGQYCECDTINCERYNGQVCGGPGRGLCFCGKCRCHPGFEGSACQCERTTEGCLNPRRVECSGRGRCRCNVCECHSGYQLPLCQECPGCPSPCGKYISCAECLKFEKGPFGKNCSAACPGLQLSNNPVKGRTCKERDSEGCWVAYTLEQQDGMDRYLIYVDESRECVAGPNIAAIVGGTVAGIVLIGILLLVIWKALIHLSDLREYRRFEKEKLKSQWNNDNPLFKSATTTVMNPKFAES

Compound COCCn1ccc2cc(Sc3ccc(/C=C/C(=O)N4CCN(C(C)=O)CC4)cc3Cl)ccc21 has an IC50 [1] of 0.06 µM.
For Nc1ccc(Sc2ccc3ccccc3c2Cl)c(Cl)c1, the Kd [2] was < 20 µM and the IC50 [3] was 2.3 µM.
In the case of CCn1ccc2cccc(Sc3ccc(/C=C/C(=O)N4CCN(C(C)=O)CC4)cc3Cl)c21, the IC50 [4] is reported as 0.13 µM.
Compound c1ccc2nsnc2c1 [BENZO[1,2,5]THIADIAZOLE] has a Kd [5] of 8000 µM.
In the case of CC(=O)N1CCN(C(=O)/C=C/c2ccc(Sc3ccc4c(c3)OCC(CO)O4)c(Cl)c2)CC1 (stereo unspecified), the IC50 [3] is reported as 0.02 µM.
CC(=O)N1CCN(C(=O)/C=C/c2ccc(Sc3ccc4[nH]ccc4c3)c(Cl)c2)CC1 gave an IC50 [6] of 0.02 µM, an AUC [7] of 5800 ng·h/mL and a half-life [8] of 282 min. For the same compound, the Cmax [9] was 600 ng/mL, the solubility [10] was 0.8 µg/mL (≈ 1.82 µM) and the Tmax [11] was 360 min.
CC(=O)N1CCN(C(=O)/C=C/c2ccc(Sc3cccc4ccn(C)c34)c(Cl)c2)CC1 showed an IC50 [3] of 0.07 µM.
Work on CCOc1c(Sc2ccc(/C=C/C(=O)N3CCN(C(C)=O)CC3)cc2Cl)ccc2c1OCCO2 yielded an IC50 [12] of 0.1 µM.
In the case of CC(=O)N1CCN(C(=O)/C=C/c2ccc(Sc3ccc4cc[nH]c4c3)c(Cl)c2)CC1, the IC50 [3] is reported as 0.15 µM.
Work on CCOc1c(Sc2ccc(/C=C/C(=O)N3CCN(C(C)=O)CC3)cc2Cl)cc(Cl)c2cccnc12 yielded an IC50 [3] of 0.58 µM.
In the case of CC(=O)N1CCN(C(=O)/C=C/c2ccc(Sc3cc4[nH]c(O)nc4cc3Cl)c(Cl)c2)CC1, the IC50 [13] is reported as 0.79 µM.
CC(=O)N1CCN(C(=O)/C=C/c2ccc(Sc3ccc4c(ccn4CC(=O)O)c3)c(Cl)c2)CC1 gave an IC50 [14] of 0.33 µM.
Work on CC(=O)N1CCN(C(=O)/C=C/c2ccc(Sc3ccc4c(c3)OCC(C(=O)N(C)C)O4)c(Cl)c2)CC1 (stereo unspecified) yielded an IC50 [3] of 0.51 µM.
For CC(=O)N1CCN(C(=O)/C=C/c2ccc(Sc3ccc4c(c3)OCC(C(=O)O)O4)c(Cl)c2)CC1 (stereo unspecified), the IC50 [3] was 1.2 µM.
With CCn1cc(CN(C)C)c2cccc(Sc3ccc(/C=C/C(=O)N4CCN(C(C)=O)CC4)cc3Cl)c21 the IC50 [15] was 0.1 µM.
For CC(=O)N1CCN(C(=O)/C=C/c2ccc(Sc3ccccc3C(C)C)c([N+](=O)[O-])c2)CC1 [A-286982], the half-life [16] was 24 min, the solubility [17] was 0.9 µg/mL (≈ 1.98 µM) and the AUC [18] was 1900 ng·h/mL. The bioavailability [19] was 0% and the Vbeta (Rattus norvegicus) was 2 kg⁻¹.
CC(=O)N1CCN(C(=O)/C=C/c2ccc(Sc3ccc4c(ccn4C)c3)c(Cl)c2)CC1 gave an IC50 [3] of 0.02 µM.
c1ccc2c(c1)OCCO2 showed a Kd [5] of 10000 µM.
Compound CC(=O)N1CCN(C(=O)/C=C/c2ccc(Sc3ccc4[nH]cc(CN(C)C)c4c3)c(Cl)c2)CC1 has an IC50 [20] of 0.42 µM.
CC(=O)N1CCN(C(=O)/C=C/c2ccc(Sc3ccc4c(c3)OCO4)c(Cl)c2)CC1 gave an IC50 [21] of 0.12 µM.
In the case of CC(=O)N1CCN(C(=O)/C=C/c2ccc(Sc3ccc4c(c3)OCCO4)c(Cl)c2)CC1, the half-life [22] is reported as 66 min, the IC50 [1] is reported as 0.04 µM and the Cmax [23] is reported as 190 ng/mL. For the same compound, the Tmax [24] was 30 min, the AUC [25] was 2200 ng·h/mL and the AUC [26] was 280 ng·h/mL. For the same compound, the solubility [10] was 4.1 µg/mL (≈ 8.93 µM), the Vbeta [27] was 3 kg⁻¹ and the bioavailability [28] was 12.4%. It also gave a half-life [29] of 33 min.
Cn1ccc2ccccc21 gave a Kd [5] of 1400 µM.
